Source: ChEMBL document CHEMBL1131197, “5'-substituted adenosine analogs as new high-affinity partial agonists for the adenosine A1 receptor” (J Med Chem, 1998)

What was measured:
Adenosine receptor A1 [1] = biological target: T1, Adenosine receptor A1 (Rattus norvegicus, UniProt P25099); experiment: Binding affinity against adenosine A1 receptor using [3H]DPCPX in rat cortical membranes in the absence of GTP; type: cell membranes
T1 sequence (P25099 whole entry): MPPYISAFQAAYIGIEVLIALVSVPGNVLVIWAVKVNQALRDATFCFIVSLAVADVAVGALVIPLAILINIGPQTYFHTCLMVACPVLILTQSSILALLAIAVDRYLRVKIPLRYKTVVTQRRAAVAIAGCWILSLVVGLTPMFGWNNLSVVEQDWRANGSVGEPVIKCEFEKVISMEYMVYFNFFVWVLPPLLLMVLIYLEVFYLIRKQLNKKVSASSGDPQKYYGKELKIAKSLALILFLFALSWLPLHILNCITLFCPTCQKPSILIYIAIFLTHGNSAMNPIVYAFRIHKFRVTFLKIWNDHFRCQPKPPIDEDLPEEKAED
Summary of the method: (§1)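 Rat cortical membranes, pre-incubated with 2 units/mL ADA at 37 °C before storage; protein by BCA. Nonspecific binding defined with 10 µM R-PIA. Line 1 run without GTP, line 2 with 1 mM GTP. Ki values are means of three independent experiments in duplicate unless otherwise noted.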

Adenosine receptor A2a = Adenosine receptor A2a (Rattus norvegicus, UniProt P30543); experiment: Binding affinity against Adenosine A2A receptor using [3H]-CGS- 21680 as the radioligand in rat striatal membranes; type: cell membranes, Striatum, Membrane
Adenosine receptor A1 [2] = biological target: T1, Adenosine receptor A1; experiment: Binding affinity against adenosine A1 receptor using [3H]DPCPX in rat cortical membranes in the presence of GTP.; type: cell membranes; summary of the method: as §1
Adenosine receptor A1 [3] = biological target: T1, Adenosine receptor A1; experiment: Effective concentration for [35S]GTP-gamma-S, binding to adenosine A1 receptor in rat brain membranes; type: functional, cell membranes
Summary of the method: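 Stimulation of [35S]GTPγS binding in rat brain membranes (same preparation as binding); nonspecific binding defined with 10 µM unlabeled GTPγS.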

[4] = biological target: T2, Adenosine receptor A1 (Rattus norvegicus) (UniProt P25099); experiment: Intrinsic activity for maximum stimulation of [35S]GTP-gamma-S, binding to adenosine A1 receptor in rat brain membranes; type: functional, cell membranes
T2 sequence (whole entry): T1 sequence (P25099 whole entry)
Summary of the method: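 Rat brain membranes incubated with the agonist and [35S]GTPγS; nonspecific binding defined with 10 μM unlabelled GTPγS. Read-out is the maximal level of G protein activation by [35S]GTPγS binding, given ± SEM, with EC50 derived from the stimulation curves; n = 3-9.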

Chain of Adenosine receptor A2a (P30543 whole entry): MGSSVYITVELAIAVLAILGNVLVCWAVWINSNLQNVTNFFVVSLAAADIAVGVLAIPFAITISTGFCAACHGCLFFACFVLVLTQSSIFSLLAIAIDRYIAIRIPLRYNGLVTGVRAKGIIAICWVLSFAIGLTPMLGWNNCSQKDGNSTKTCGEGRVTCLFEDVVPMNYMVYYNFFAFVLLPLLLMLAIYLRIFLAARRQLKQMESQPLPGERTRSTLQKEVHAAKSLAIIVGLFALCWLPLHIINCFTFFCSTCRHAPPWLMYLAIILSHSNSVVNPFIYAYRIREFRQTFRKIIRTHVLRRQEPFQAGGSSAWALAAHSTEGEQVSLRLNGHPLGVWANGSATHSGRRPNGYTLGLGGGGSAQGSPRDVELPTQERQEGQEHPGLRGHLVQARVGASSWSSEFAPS

Row | SMILES | Ki (Adenosine receptor A1 [1]) [nM] | Ki (Adenosine receptor A2a) [nM] | Ki (Adenosine receptor A1 [2]) [nM] | EC50 (Adenosine receptor A1 [3]) [nM] | Activity [4] [%]
1 | CSC[C@H]1O[C@@H](n2cnc3c(NC4CCCC4)ncnc32)[C@H](O)[C@@H]1O | 59 | 13500 | 199 | 99 | 40.2
2 | O[C@@H]1[C@H](O)[C@@H](CCl)O[C@H]1n1cnc2c(NC3CCCC3)ncnc21 | 9.5 | 8750 | 61.5 | 26 | 88
3 | CC(C)CSC[C@H]1O[C@@H](n2cnc3c(NC4CCCC4)ncnc32)[C@H](O)[C@@H]1O | 41 | 10300 | 149 | 189 | 85.3
4 | OC[C@H]1O[C@@H](n2cnc3c(NC4CCCC4)ncnc32)[C@H](O)[C@@H]1O | – | – | – | – | 100
5 | C[Se]C[C@H]1O[C@@H](n2cnc3c(NC4CCCC4)ncnc32)[C@H](O)[C@@H]1O | 76 | 11300 | 166 | 225 | 50.3
6 | CCCNC[C@H]1O[C@@H](n2cnc3c(NC4CCCC4)ncnc32)[C@H](O)[C@@H]1O | 4640 | 14500 | 14300 | 13900 | 73
7 | CCNC[C@H]1O[C@@H](n2cnc3c(NC4CCCC4)ncnc32)[C@H](O)[C@@H]1O | 2410 | 42500 | 8560 | – | –
8 | CCCSC[C@H]1O[C@@H](n2cnc3c(NC4CCCC4)ncnc32)[C@H](O)[C@@H]1O | 76 | 18800 | 222 | 384 | 84.1
9 | CCSC[C@H]1O[C@@H](n2cnc3c(NC4CCCC4)ncnc32)[C@H](O)[C@@H]1O | 45 | 19000 | 130 | 127 | 65.6
10 | CNC[C@H]1O[C@@H](n2cnc3c(NC4CCCC4)ncnc32)[C@H](O)[C@@H]1O | 440 | 45500 | 2600 | 1330 | 96.4
